Calls of active or inactive are those of the source. The rule behind the calls is not given here.

We go through one molecule from ChEMBL document CHEMBL4024748, “Development of Potent Type I Protein Arginine Methyltransferase (PRMT) Inhibitors of Leukemia Cell Proliferation” (J Med Chem, 2017).

Series [1] deals with Protein arginine N-methyltransferase 1 (Rattus norvegicus) (UniProt Q63009). The experiment in a line: Binding affinity to rat His-tagged PRMT1 (11 to 353 residues) expressed in Escherichia coli BL21(DE3) at 200 uM by 1D 1H CPMG-NMR spectroscopic method. Summed up: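 Rat PRMT1 (11–353), N-His6, expressed in E. coli BL21(DE3) with 0.4 mM IPTG at 16°C. Purified by Ni affinity and Superdex200. NMR used 5 µM PRMT1 in phosphate buffer pH 7.4 (20 mM NaH2PO4, 20 mM Na2HPO4, 100 mM NaCl) in D2O. Ligand at 200 µM in 5% DMSO-d6. CPMG run with 5, 2 and 1 µM PRMT1, plus STD.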

Series [2] has the same target. The series can be described thus: Non-competitive inhibition of rat His-tagged PRMT1 (11 to 353 residues) expressed in Escherichia coli BL21(DE3) in presence of varying concentrations of biotinylated H4 peptide (1 to 21 residues) substrate and fixed [3H]SAM concentration. The gist of the method:
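Kinetic mode-of-action study using the radiolabel method with His6-rPRMT1(11–353). IC50 measured at varied peptide substrate or varied SAM concentrations, with the other component fixed. 15 min enzyme–compound preincubation, then 60 min reaction at RT with [3H]-SAM, Flashplate capture and Microbeta counting.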

The target of series [3] is Protein arginine N-methyltransferase 8 (Homo sapiens, UniProt Q9NR22). The series can be described thus: Inhibition of PRMT8 (unknown origin) incubated for 15 mins followed by substrate addition measured after 60 mins by AlphaLisa method. Summed up:
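AlphaLISA IC50 run. Compound dispensed to 1% DMSO final, enzyme in 1x assay buffer preincubated 15 min at room temperature. Substrate added and reacted 60 min at RT, then AlphaLISA bead mix added for 60 min at RT in subdued light. IC50 taken from the dose-response fit.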

Series [4] addresses Histone-lysine N-methyltransferase, H3 lysine-79 specific (Homo sapiens) (UniProt Q8TEK3). The experiment in a line: Inhibition of DOT1L (unknown origin) at 50 uM incubated for 15 mins followed by substrate addition measured after 60 mins by Alpha screen assay. Summed up:
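DOT1L by AlphaScreen. Enzyme and substrate in 1x assay buffer, compound at 1% DMSO final. Enzyme preincubated with compound 15 min at room temperature, substrate added, reaction 60 min at room temperature. Acceptor/donor bead mix added and incubated 60 min at room temperature under subdued light.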

Series [5] addresses T1, DNMT3A2/3L complex (Homo sapiens) (UniProt Q9Y6K1+Q9UJW3). The experiment in a line: Inhibition of DNMT3A/3L (unknown origin) at 50 uM incubated for 15 mins followed by substrate addition measured after 60 mins by radioisotope assay. The format is protein-complex assay.
Series [6] deals with Histone-lysine N-methyltransferase EZH2 (Homo sapiens) (UniProt Q15910). The experiment in a line: Inhibition of EZH2 (unknown origin) at 100 uM incubated for 15 mins followed by substrate addition measured after 60 mins by radioisotope assay.
Series [7] deals with T1, DNMT3A2/3L complex (Homo sapiens). The experiment in a line: Inhibition of DNMT3A/3L (unknown origin) at 100 uM incubated for 15 mins followed by substrate addition measured after 60 mins by radioisotope assay. The format is protein-complex assay.
The target of series [8] is Histone-lysine N-methyltransferase EHMT2 (Homo sapiens) (UniProt Q96KQ7). The series can be described thus: Inhibition of G9a (unknown origin) at 100 uM incubated for 15 mins followed by substrate addition measured after 60 mins by AlphaLisa method. Summed up:
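AlphaLISA. Enzyme and substrate in 1x assay buffer, compound at 1% DMSO final. Enzyme preincubated with compound 15 min at room temperature, then substrate added. Reaction 60 min at room temperature, then bead mix added and incubated 60 min under subdued light before signal read.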

The target of series [9] is N-lysine methyltransferase SMYD2 (Homo sapiens) (UniProt Q9NRG4). The experiment in a line: Inhibition of SMYD2 (unknown origin) at 100 uM incubated for 15 mins followed by substrate addition measured after 240 mins by AlphaLisa method. The gist of the method: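 SMYD2 AlphaLISA at 50 and 100 µM compound, 1% DMSO final. Enzyme preincubated 15 min at RT, then substrate added and reacted 240 min at RT. Bead mix added and incubated 60 min at RT in subdued light before reading.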

A further series relates to KMS-11. The experiment in a line: Cytotoxicity against human KMS11 cells assessed as decrease in cell viability after 96 hrs by Cell-Titer Glo assay. It counts as functional, cell-based. Summed up: (§1)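 Cells kept at 37°C, 5% CO2, exposed to compound or DMSO control for 96 h. Viability read by CellTiter-Glo luminescence after 2 min shaking to lyse and 10 min at room temperature. Triplicate wells, normalised to control cells. For long-term growth, log-phase seeding densities; cells counted and replated to the starting density with fresh compound on days 4 and 8.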

Another series relates to RS4-11. The experiment in a line: Cytotoxicity against human RS4:11 cells assessed as decrease in cell viability after 96 hrs by Cell-Titer Glo assay. It counts as functional, cell-based. The gist of the method:
as §1

The test system of the next series is RCH-ACV. The series can be described thus: Cytotoxicity against human RCH-ACV cells assessed as decrease in cell viability after 96 hrs by Cell-Titer Glo assay. It counts as functional, cell-based. Summed up:
as §1

Series [10] is described as follows: Cytotoxicity against human RCTEC cells assessed as decrease in cell viability at 6.25 to 25 uM after 96 hrs by Cell-Titer Glo assay. It counts as cell-based. Summed up: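 Normal HUV-EC-C, MRC-5 and RCTEC cells at 37°C, 5% CO2, given compound or DMSO control for 96 h. Viability by CellTiter-Glo luminescence after 2 min shaking and 10 min at room temperature. Triplicate wells, normalised to control cells.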

In series [11] the test system is MV4-11. The experiment in a line: Downregulation of HOXA10 mRNA levels in human MV4-11 cells by qRT-PCR analysis. It counts as functional, cell-based. The gist of the method: (§2)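 MV4-11 cells treated with compound. mRNA measured by SYBR Green qRT-PCR with B2M as internal control. Fold change from ΔΔCt. Samples run in triplicate, mean ± SD.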
Series [12] deals with MV4-11. The series can be described thus: Downregulation of MEIS1 mRNA levels in human MV4-11 cells by qRT-PCR analysis. The format is functional, cell-based. Summed up: as §2

T1 sequence (Q9UJW3 whole entry, looked up): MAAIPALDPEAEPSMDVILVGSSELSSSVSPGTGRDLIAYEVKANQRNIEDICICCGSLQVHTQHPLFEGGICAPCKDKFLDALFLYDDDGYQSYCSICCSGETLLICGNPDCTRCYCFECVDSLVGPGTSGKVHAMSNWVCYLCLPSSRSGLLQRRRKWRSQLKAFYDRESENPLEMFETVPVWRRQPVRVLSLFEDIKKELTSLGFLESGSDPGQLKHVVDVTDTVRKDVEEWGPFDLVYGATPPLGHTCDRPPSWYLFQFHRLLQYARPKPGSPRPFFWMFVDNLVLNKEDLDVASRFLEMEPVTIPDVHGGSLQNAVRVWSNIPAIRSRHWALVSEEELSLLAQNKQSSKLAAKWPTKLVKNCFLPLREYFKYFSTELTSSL
T1 sequence (Q9Y6K1 whole entry, looked up): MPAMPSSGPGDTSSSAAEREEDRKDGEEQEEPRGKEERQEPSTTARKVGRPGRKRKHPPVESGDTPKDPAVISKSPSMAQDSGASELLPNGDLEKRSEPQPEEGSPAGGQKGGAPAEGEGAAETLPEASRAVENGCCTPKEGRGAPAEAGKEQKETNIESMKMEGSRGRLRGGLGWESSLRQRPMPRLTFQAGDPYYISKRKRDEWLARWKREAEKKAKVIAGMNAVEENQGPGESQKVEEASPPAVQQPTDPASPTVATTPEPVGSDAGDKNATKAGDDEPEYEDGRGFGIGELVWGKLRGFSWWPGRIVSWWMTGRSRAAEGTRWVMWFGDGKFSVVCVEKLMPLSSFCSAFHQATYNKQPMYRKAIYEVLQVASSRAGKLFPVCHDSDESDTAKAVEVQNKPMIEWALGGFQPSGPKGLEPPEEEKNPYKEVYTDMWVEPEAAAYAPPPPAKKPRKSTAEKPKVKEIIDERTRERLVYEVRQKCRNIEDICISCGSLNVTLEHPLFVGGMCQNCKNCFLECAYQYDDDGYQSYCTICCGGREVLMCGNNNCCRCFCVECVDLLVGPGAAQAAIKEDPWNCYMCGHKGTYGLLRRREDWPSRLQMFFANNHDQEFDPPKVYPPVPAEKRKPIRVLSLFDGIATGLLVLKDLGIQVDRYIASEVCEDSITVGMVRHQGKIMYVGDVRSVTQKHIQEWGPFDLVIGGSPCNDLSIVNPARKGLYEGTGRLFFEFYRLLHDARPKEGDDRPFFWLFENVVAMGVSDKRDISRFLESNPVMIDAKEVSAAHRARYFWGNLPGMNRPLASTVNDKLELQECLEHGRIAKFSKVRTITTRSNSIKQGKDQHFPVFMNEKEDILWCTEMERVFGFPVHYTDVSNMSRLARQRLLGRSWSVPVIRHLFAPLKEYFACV
Protein arginine N-methyltransferase 1 (Rattus norvegicus), sequence (Q63009 whole entry, looked up, the tested form may be a part): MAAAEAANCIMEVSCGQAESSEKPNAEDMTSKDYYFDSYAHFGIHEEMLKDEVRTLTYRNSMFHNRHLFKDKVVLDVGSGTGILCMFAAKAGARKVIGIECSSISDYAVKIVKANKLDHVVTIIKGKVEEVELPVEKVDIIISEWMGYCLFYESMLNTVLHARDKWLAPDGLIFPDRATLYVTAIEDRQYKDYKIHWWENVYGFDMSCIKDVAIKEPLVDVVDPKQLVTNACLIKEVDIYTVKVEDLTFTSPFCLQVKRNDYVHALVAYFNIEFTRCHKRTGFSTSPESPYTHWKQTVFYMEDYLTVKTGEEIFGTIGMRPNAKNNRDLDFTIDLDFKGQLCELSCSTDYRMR
N-lysine methyltransferase SMYD2 (Homo sapiens), sequence (Q9NRG4 whole entry): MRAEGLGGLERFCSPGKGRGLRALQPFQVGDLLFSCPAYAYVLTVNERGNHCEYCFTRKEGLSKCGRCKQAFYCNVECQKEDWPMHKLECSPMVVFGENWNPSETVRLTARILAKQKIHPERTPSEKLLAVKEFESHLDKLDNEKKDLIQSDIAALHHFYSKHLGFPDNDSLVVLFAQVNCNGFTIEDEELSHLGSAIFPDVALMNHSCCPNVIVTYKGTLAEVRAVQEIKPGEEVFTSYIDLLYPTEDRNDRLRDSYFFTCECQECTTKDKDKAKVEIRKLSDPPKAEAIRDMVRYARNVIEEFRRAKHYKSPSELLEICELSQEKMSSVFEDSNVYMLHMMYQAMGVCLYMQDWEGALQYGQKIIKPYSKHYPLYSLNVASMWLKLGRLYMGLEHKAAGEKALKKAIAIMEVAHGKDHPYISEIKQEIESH
Histone-lysine N-methyltransferase EZH2 (Homo sapiens), sequence (Q15910 whole entry, looked up): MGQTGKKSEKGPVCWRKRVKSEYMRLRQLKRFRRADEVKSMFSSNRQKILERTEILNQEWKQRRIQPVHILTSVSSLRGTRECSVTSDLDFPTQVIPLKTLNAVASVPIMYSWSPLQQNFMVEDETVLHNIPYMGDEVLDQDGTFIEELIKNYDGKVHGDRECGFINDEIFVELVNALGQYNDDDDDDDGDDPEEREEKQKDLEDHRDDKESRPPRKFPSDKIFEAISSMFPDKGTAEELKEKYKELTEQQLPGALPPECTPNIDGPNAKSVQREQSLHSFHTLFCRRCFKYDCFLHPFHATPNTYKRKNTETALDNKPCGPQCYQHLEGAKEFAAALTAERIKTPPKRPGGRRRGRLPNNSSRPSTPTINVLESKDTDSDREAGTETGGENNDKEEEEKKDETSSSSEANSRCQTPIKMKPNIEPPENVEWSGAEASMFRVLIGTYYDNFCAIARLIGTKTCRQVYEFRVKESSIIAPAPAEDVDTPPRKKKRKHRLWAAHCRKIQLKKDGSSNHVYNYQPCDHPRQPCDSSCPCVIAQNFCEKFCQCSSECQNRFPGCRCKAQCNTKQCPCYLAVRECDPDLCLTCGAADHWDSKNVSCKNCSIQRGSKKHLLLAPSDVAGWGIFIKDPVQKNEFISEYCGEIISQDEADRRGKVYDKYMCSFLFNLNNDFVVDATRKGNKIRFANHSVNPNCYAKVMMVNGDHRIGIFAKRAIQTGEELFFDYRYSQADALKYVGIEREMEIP
Histone-lysine N-methyltransferase EHMT2 (Homo sapiens), sequence (Q96KQ7 whole entry): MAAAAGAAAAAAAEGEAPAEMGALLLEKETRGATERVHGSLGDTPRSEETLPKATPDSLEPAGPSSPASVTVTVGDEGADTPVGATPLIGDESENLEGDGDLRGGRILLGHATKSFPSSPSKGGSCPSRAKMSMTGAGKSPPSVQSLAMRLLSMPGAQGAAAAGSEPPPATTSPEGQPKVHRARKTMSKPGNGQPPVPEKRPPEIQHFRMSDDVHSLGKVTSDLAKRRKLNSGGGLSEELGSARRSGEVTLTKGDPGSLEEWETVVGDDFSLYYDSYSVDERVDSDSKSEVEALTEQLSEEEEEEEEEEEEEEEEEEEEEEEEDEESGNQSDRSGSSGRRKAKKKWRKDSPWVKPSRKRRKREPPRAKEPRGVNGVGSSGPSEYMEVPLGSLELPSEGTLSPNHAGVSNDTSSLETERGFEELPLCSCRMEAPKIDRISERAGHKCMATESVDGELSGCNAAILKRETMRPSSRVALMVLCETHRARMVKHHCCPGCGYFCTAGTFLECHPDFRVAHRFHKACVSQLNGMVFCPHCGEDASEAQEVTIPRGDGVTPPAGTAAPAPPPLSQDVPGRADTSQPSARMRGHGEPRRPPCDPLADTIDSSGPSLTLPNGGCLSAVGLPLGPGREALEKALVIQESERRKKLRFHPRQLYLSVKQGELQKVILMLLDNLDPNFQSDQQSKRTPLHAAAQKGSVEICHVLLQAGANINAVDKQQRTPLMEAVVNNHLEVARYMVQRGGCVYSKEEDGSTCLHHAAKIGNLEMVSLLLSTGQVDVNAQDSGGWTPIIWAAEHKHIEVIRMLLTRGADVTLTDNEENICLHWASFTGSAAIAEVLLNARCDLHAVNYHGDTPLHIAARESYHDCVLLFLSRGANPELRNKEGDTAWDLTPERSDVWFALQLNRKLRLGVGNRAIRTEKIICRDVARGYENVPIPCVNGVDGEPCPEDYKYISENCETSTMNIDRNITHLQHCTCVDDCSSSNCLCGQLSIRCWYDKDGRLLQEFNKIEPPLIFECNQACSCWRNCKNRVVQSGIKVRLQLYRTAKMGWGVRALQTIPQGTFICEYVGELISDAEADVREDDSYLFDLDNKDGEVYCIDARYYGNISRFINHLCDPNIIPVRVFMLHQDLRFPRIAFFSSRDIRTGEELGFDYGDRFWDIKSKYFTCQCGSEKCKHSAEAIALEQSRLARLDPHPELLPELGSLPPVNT
Protein arginine N-methyltransferase 8, sequence (Q9NR22 whole entry): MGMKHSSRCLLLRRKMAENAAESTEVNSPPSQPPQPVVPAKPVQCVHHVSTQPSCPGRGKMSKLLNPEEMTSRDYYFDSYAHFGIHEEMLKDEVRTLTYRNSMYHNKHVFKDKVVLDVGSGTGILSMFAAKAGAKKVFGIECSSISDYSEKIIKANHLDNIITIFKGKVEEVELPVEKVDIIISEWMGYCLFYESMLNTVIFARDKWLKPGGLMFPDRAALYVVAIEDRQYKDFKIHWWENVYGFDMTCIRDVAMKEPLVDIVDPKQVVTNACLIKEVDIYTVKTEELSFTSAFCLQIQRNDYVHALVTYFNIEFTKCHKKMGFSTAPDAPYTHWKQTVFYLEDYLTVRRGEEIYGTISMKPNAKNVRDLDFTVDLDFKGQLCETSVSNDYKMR

Turning to `CN(CCN)Cc1ccccc1Sc1ccccc1Cl`, in series [1], the outcome was Active. Also, the inhibition entry in series [2], in [4], in series [5], in [6], in [7] and in [8] was “Active” in each case. Besides, in series [9], the inhibition result was “Active”. For the same molecule, the half-inhibitory concentration (IC50) in series [3] came out at 1.1 nM. Moreover, the Activity result is “Dose-dependent effect” in the series on KMS-11; “Dose-dependent effect” in the series on RS4-11; “Dose-dependent effect” with RCH-ACV; “Non-Toxic” in series [10]; “Dose-dependent effect” in the series with MV4-11 [11]; “Dose-dependent effect” in the series with MV4-11 [12].
